Values after ≈ are worked out from the molar mass of the structure shown.
Columns and labels:
Cytochrome P450 3A4 = Cytochrome P450 3A4 (Homo sapiens, UniProt P08684); assay: Inhibition of CYP3A4 (unknown origin) using testosterone as substrate; format: ADME
[1] = Drug uptake in Wistar rat CSF at 10 mg/kg, po measured after 3 hrs; format: ADME, organism-based, Cerebrospinal fluid; settings: read-out: Drug uptake
Procedure, shortened: (§1)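 Male Wistar rats given oral doses of 10, 30 or 100 mg/kg. Plasma, brain and CSF collected at 1 h, and at 3 h for the 10 mg/kg dose; compound concentrations measured in each.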

[2] = Oral bioavailability in Wistar rat plasma at 2 mg/kg administered 2 hrs after aminobenzotriazol-treatment; format: ADME, organism-based
Procedure, shortened: (§2)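 Rats dosed orally with the CYP inhibitor aminobenzotriazol 2 h before the iv dose of 0.2 mg/kg. Oral dose was 2 mg/kg.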

[3] = Metabolic stability in human microsomes measured per mg protein; format: ADME, Microsome
[4] = Cmax in Beagle dog plasma at 10 mg/kg, po; format: ADME, organism-based, Canis lupus familiaris; parameters: dose 10 mg/kg, route oral
Procedure, shortened: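 Beagle dogs given a single oral dose of 10 mg/kg; plasma Cmax and Tmax determined.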

[5] = Drug uptake in Wistar rat brain at 30 mg/kg, po measured after 1 hr; format: ADME, organism-based; settings: read-out: Drug uptake; procedure, shortened: as §1
[6] = Plasma concentration in Wistar rat at 100 mg/kg, po measured after 1 hr; format: ADME, organism-based
[7] = Aqueous solubility of the compound at pH 4 by UV-HPLC method; format: physicochemical
Procedure, shortened: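 Compound dispensed from a 10 mM DMSO stock and the solvent evaporated. Residue stirred 24 h at room temperature in buffer: citrate (55 mM) pH 4.0 or phosphate (67 mM) pH 7.0. Mixture filtered by centrifugation. Filtrate concentration measured by HPLC-UV against calibration solutions.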

[8] = Metabolic stability in mouse microsomes measured per mg protein; format: ADME, Microsome
Rattus norvegicus [9] = assay: Cardiovascular toxicity in spontaneously hypertensive rat assessed as increase in PR interval of ECG at 100 mg/kg, po; format: organism-based; settings: in vivo
Procedure, shortened: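 Conscious, freely moving male spontaneously hypertensive rats with telemetry recording MAP, HR and ECG. Single oral dose (5 ml/kg) given as a suspension in 0.5% w/v methylcellulose in water, in the morning during the sleep phase. Vehicle controls run in parallel, n = 8 per group.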

[10] = Drug uptake in Wistar rat brain at 100 mg/kg, po measured after 1 hr; format: ADME, organism-based; settings: read-out: Drug uptake; procedure, shortened: as §1
MDR1 [11] = assay: Apparent permeability across basolateral to apical side in MDCK cells expressing MDR1 (unknown origin) at 1 uM; format: ADME, cell-based, Canis lupus familiaris; settings: dog
Procedure, shortened: (§3)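 MDR1-transfected MDCK cell monolayers. Compound tested at 1 µM. Apparent permeability measured in both directions, apical to basolateral and basolateral to apical. Efflux ratio taken from the two directional permeabilities.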

[12] = Plasma concentration in Wistar rat at 30 mg/kg, po measured after 1 hr; format: ADME, organism-based
Rattus norvegicus [13] = assay: Anticonvulsant activity in WAG/Rij rat model of generalized nonconvulsive absence-like epilepsy assessed as decrease in total duration of spontaneous seizures at 100 mg/kg, po administered as single dose at beginning of nocturnal active phase measured over 12 hrs by radiotelometry relative to vehicle control
[14] = Volume of distribution at steady state in Wistar rat plasma at 0.2 mg/kg, iv administered 2 hrs after aminobenzotriazol-treatment; format: ADME, organism-based; settings: read-out: Vdss; procedure, shortened: as §2
[15] = Drug uptake in Wistar rat brain at 10 mg/kg, po measured after 3 hrs; format: ADME, organism-based; settings: read-out: Drug uptake; procedure, shortened: as §1
[16] = Drug uptake in Wistar rat assessed as unbound drug level measured after 1 hr; format: ADME; settings: in vivo
[17] = Fraction unbound in Wistar rat microsomes; format: ADME, Microsome
[18] = Tmax in Wistar rat plasma at 2 mg/kg, po administered 2 hrs after aminobenzotriazol-treatment; format: ADME, organism-based; procedure, shortened: as §2
[19] = biological target: Voltage-dependent T-type calcium channel subunit alpha-1H (Homo sapiens, UniProt O95180); assay: Inhibition of recombinant T-type calcium channel Cav3.2 (unknown origin) expressed in HEK293 cells assessed as inhibition of CaCl2-induced calcium influx preincubated for 3 mins prior CaCl2 addition by Fluo-4-AM dye-based FLIPR assay; format: cell-based
Procedure, shortened: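 HEK293 cells stably expressing Cav3.2, plated overnight at 37°C, loaded 1 h at 37°C with 3 µM Fluo-4-AM in HBSS/Hepes pH 7.4, then washed. Compound in TEAC buffer (100 mM tetraethylammonium chloride, pH 7.2), 3-fold series from 10 µM to 0.05 nM, 3 min before CaCl2 to a final 10 mM. IC50 fitted sigmoidally to the fluorescence AUC against vehicle signal; mean of at least two independent experiments.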

Rattus norvegicus [20] = organism: Rattus norvegicus; assay: Inhibition of Wistar rat brain neuronal sodium channel assessed as peak inward current at 10 uM measured during last peak
Procedure, shortened: (§4)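 Cortical neurons from E18 Wistar rat embryos, cultured 9-15 days, recorded by manual patch clamp from a holding potential of -80 mV. K+ currents: one 50-ms step to 0 mV, fast as peak outward and slow as end-of-pulse current. Na+ currents: train of fifteen 10-ms steps to 0 mV, peak inward current read at the first and last pulses. Effects read at least 180 s after application.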

[21] = Half life in Wistar rat plasma at 0.2 mg/kg, iv administered 2 hrs after aminobenzotriazol-treatment; format: ADME, organism-based
Procedure, shortened: (§5)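 Male Wistar rats dosed iv at 0.2 mg/kg or po at 2 mg/kg. In the inhibited arm, the broad CYP inhibitor aminobenzotriazol was given orally 2 h before dosing. Clearance, Vss and half-life derived from plasma concentrations after the iv dose; Cmax and Tmax from the po dose.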

Cytochrome P450 2D6 = Cytochrome P450 2D6 (Homo sapiens, UniProt P10635); assay: Inhibition of CYP2D6 (unknown origin)
[22] = Plasma concentration in Wistar rat at 10 mg/kg, po measured after 3 hrs; format: ADME, organism-based
[23] = Cmax in Wistar rat plasma at 2 mg/kg, po; format: ADME, organism-based; parameters: dose 2 mg/kg, route oral; procedure, shortened: as §5
[24] = biological target: T1, Voltage-dependent T-type calcium channel subunit alpha-1G (Homo sapiens, UniProt O43497); assay: Inhibition of T-type calcium channel Cav3.1 (unknown origin) expressed in HEK293 cells assessed as calcium influx by Fluo-4-AM dye-based FLIPR assay; format: cell-based
Procedure, shortened: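 HEK293 cells stably expressing the channel, seeded overnight and loaded 1 h at 37°C with 3 µM Fluo-4-AM. Compounds given as a 3-fold dilution series from 10 µM to 0.05 nM and incubated 3 min. For T-type channels, dilutions in TEAC buffer and stimulation with 10 mM final CaCl2. For Cav1.2, dilutions in assay buffer and stimulation with 20 mM final KCl. IC50 from area under the fluorescence trace against vehicle; mean of at least two experiments.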

MDR1 [25] = assay: Efflux ratio of permeability in MDCK cells expressing MDR1 (unknown origin); format: ADME, cell-based, Canis lupus familiaris; settings: dog; procedure, shortened: as §3
Rattus norvegicus [26] = organism: Rattus norvegicus; assay: Inhibition of Wistar rat brain potassium channel at 10 uM assessed as reduction in fast potassium current at -80 mV holding potential measured after 180 secs; procedure, shortened: as §4
[27] = Half life in Wistar rat plasma at 0.2 mg/kg, iv; format: ADME, organism-based; procedure, shortened: as §5
[28] = biological target: T1, Voltage-dependent T-type calcium channel subunit alpha-1G; assay: Inhibition of human T-type calcium channel Cav3.1 expressed in CHO cells assessed as inhibition of calcium tail current at -90 mV holding potential measured after 150 secs by QPatch assay; format: cell-based
Procedure, shortened: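 CHO cells stably expressing human Cav3.1, Cav3.2 or Cav3.3, automated QPatch recording. 3-ms depolarization to +20 mV from a holding potential of -90 or -60 mV. Ca2+ tail current measured at -60 mV. Cs-glutamate internal and TEA-Cl external solution with 5 mM Ca2+. Effect read 150 s after application.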

T1 sequence (O43497 whole entry): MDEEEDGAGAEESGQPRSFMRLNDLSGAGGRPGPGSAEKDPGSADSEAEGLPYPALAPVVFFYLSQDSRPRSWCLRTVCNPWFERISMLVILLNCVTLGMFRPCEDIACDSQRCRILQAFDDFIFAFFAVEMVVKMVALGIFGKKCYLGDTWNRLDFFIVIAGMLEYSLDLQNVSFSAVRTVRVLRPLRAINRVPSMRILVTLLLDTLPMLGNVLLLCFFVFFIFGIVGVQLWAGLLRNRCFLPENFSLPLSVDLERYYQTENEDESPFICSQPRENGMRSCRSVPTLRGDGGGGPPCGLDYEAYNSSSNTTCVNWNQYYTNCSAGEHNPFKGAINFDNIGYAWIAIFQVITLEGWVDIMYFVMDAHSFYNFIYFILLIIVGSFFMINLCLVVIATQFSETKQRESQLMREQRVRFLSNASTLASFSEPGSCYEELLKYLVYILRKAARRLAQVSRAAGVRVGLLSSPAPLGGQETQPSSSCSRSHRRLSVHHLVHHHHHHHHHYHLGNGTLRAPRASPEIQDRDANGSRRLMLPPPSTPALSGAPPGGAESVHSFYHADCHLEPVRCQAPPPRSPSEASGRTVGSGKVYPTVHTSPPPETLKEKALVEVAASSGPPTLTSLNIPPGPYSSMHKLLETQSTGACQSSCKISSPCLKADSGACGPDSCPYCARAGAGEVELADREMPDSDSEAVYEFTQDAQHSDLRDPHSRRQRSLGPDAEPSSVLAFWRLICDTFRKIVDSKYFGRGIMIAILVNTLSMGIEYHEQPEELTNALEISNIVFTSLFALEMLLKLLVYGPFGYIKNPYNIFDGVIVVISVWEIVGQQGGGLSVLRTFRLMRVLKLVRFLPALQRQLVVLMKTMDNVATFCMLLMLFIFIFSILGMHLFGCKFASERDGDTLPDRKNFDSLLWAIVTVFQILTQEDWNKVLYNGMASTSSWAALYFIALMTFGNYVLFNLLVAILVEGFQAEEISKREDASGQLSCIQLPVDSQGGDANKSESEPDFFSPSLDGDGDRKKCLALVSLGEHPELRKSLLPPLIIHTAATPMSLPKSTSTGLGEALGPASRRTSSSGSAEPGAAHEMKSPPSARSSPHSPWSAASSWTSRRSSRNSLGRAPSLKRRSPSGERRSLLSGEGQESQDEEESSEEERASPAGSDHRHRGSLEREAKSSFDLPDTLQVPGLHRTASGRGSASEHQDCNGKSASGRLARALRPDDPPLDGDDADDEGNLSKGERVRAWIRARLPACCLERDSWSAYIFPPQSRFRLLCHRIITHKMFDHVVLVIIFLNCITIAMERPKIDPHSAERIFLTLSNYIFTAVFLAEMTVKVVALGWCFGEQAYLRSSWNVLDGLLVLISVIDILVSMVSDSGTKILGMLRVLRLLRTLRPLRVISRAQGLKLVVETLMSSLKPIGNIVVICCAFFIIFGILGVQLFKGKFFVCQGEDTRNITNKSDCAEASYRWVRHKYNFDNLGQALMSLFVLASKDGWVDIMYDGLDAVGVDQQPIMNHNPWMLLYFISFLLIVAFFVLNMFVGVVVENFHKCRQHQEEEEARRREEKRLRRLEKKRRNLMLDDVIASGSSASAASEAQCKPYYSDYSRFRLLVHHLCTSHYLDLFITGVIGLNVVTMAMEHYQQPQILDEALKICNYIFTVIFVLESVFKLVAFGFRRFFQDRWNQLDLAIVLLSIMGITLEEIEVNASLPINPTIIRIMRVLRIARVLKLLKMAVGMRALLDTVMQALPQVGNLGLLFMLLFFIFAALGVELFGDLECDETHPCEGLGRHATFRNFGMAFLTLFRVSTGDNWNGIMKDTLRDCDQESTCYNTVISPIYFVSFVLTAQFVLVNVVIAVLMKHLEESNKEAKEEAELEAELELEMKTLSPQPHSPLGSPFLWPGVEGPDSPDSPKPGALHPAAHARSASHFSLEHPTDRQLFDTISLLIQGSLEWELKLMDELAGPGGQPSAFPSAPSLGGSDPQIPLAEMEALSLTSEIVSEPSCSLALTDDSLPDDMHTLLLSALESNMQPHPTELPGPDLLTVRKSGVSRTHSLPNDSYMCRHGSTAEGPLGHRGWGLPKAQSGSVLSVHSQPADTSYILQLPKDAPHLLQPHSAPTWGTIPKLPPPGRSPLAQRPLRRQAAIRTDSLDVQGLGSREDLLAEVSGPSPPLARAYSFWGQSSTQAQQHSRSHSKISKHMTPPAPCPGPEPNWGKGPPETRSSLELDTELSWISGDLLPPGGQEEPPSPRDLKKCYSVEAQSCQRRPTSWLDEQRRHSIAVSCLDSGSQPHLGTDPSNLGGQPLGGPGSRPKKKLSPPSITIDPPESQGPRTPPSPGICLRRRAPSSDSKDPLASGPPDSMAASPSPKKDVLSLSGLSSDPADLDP
Sequence of Cytochrome P450 3A4 (P08684 whole entry): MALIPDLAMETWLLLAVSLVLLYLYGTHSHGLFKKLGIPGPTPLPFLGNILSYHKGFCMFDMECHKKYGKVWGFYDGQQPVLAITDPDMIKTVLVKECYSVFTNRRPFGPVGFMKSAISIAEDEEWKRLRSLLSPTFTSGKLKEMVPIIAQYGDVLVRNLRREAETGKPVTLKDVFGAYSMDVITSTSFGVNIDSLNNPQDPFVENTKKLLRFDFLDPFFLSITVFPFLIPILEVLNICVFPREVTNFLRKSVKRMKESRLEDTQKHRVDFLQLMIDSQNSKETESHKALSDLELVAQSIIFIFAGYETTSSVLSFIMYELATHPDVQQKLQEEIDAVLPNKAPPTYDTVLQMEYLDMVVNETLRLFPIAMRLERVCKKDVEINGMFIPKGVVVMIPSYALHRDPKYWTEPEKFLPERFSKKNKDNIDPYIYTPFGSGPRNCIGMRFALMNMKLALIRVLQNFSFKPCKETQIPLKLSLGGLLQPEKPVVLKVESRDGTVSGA
Sequence of Cytochrome P450 2D6 (P10635 whole entry): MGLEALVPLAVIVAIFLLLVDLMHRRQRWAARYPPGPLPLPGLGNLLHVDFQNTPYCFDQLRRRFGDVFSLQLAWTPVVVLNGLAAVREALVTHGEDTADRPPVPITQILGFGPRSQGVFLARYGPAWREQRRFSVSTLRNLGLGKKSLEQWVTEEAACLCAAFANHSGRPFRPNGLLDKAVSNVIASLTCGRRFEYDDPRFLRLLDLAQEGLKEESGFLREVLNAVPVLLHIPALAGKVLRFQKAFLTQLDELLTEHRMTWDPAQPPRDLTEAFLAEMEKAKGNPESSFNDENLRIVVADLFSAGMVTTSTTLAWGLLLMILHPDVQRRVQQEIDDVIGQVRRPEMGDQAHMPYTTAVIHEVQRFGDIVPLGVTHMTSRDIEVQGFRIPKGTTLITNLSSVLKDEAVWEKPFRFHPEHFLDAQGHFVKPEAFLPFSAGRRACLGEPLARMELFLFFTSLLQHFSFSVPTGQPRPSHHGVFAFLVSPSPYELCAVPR

IC50 (Cytochrome P450 3A4): 1800 nM | concentration at 3 h [1]: 29 nM | bioavailability [2]: 100% | microsomal CLint [3]: 21 µL/min/mg | Cmax [4]: 160 nM | concentration at 1 h [5]: 2570 nM | concentration at 1 h [6]: 1230 nM | solubility [7]: 33 µg/mL (≈ 87.2 µM) | microsomal CLint [8]: 37 µL/min/mg | concentration at 1 h [10]: 4270 nM | Papp B→A at 1 µM (MDR1 [11]): 44 ×10⁻⁶ cm/s | concentration at 1 h [12]: 630 nM | Vd [14]: 17 L/kg | concentration at 3 h [15]: 1150 nM | Drug uptake(free) [16]: 37 nM | fraction unbound [17]: 0.5 | Tmax [18]: 6.6 h | IC50 [19]: 33 nM | inhibition (Rattus norvegicus [20]): 26% | half-life [21]: 120 h | IC50 (Cytochrome P450 2D6): 44000 nM | concentration at 3 h [22]: 290 nM | Cmax [23]: 27 nM | IC50 [24]: 29 nM | efflux ratio (MDR1 [25]): 1 | inhibition (Rattus norvegicus [26]): 18% | half-life [27]: 7.1 h | IC50 [28]: 1800 nM
Compound: O=C(Nc1ccc(F)cc1)N1N=C(c2ccncc2)CC1c1ccc(F)cc1 (stereo not given)
Activity (Rattus norvegicus [9]): Toxic | inhibition in vivo at 100 mg/kg (Rattus norvegicus [13]): 62.2%

— ChEMBL document CHEMBL3853331, “Preparation, Antiepileptic Activity, and Cardiovascular Safety of Dihydropyrazoles as Brain-Penetrant T-Type Calcium Channel Blockers” (J Med Chem, 2016)
